Legend:
HeLa = assay: In vitro antitumor activity against HeLa cell lines by using MTT assay; type: functional, cell-based; details: Homo sapiens
Method in brief: (§1)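 Tetrazolium salt (MTT) read-out of in vitro growth inhibition; the reported value is the concentration producing 50% inhibition (IC50).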

BGC-823 = assay: In vitro antitumor activity against BGC-823 cell lines by using MTT assay; type: functional, cell-based; details: Homo sapiens; method in brief: as §1

SMILES	IC50 (HeLa) [µM]	IC50 (BGC-823) [µM]
CCCC(=O)NCCCCNCCCNC(=O)c1csc(-c2csc(CCNC(=O)[C@@H](NC(=O)[C@@H](C)C(O)C(C)NC(=O)[C@@H](NC(=O)c3nc([C@H](CC(N)=O)NCC(N)C(N)=O)nc(N)c3C)[C@@H](O[C@@H]3O[C@@H](CO)[C@@H](O)[C@@H](O)[C@@H]3OC3O[C@H](CO)[C@@H](O)[C@H](OC(N)=O)[C@@H]3O)c3c[nH]cn3)[C@@H](C)O)n2)n1 (some centres undefined)	13.8	2.62
CC(=O)NCCCCNCCCNC(=O)c1csc(-c2csc(CCNC(=O)[C@@H](NC(=O)[C@@H](C)C(O)C(C)NC(=O)[C@@H](NC(=O)c3nc([C@H](CC(N)=O)NCC(N)C(N)=O)nc(N)c3C)[C@@H](O[C@@H]3O[C@@H](CO)[C@@H](O)[C@@H](O)[C@@H]3O[C@H]3O[C@H](CO)[C@@H](O)[C@H](OC(N)=O)[C@@H]3O)c3c[nH]cn3)[C@@H](C)O)n2)n1 (some centres undefined)	15.3	22.1
CCC(=O)NCCCCNCCCNC(=O)c1csc(-c2csc(CCNC(=O)[C@@H](NC(=O)[C@@H](C)C(O)C(C)NC(=O)[C@@H](NC(=O)c3nc([C@H](CC(N)=O)NCC(N)C(N)=O)nc(N)c3C)[C@@H](O[C@@H]3O[C@@H](CO)[C@@H](O)[C@@H](O)[C@@H]3O[C@H]3O[C@H](CO)[C@@H](O)[C@H](OC(N)=O)[C@@H]3O)c3c[nH]cn3)[C@@H](C)O)n2)n1 (some centres undefined)	14.4	6.46
Cc1c(N)nc([C@H](CC(N)=O)NCC(N)C(N)=O)nc1C(=O)N[C@H](C(=O)NC(C)C(O)[C@H](C)C(=O)N[C@H](C(=O)NCCc1nc(-c2nc(C(=O)NCCCNCCCCNC(=O)c3ccccn3)cs2)cs1)[C@@H](C)O)[C@@H](O[C@@H]1O[C@@H](CO)[C@@H](O)[C@@H](O)[C@@H]1O[C@H]1O[C@H](CO)[C@@H](O)[C@H](OC(N)=O)[C@@H]1O)c1c[nH]cn1 (some centres undefined)	14.8	10.8
Cc1c(N)nc([C@H](CC(N)=O)NCC(N)C(N)=O)nc1C(=O)N[C@H](C(=O)NC(C)C(O)[C@H](C)C(=O)N[C@H](C(=O)NCCc1nc(-c2nc(C(=O)NCCCNCCCCNC=O)cs2)cs1)[C@@H](C)O)[C@@H](O[C@@H]1O[C@@H](CO)[C@@H](O)[C@@H](O)[C@@H]1O[C@H]1O[C@H](CO)[C@@H](O)[C@H](OC(N)=O)[C@@H]1O)c1c[nH]cn1 (some centres undefined)	12.2	31
Cc1c(N)nc([C@H](CC(N)=O)NCC(N)C(N)=O)nc1C(=O)N[C@H](C(=O)NC(C)C(O)[C@H](C)C(=O)N[C@H](C(=O)NCCc1nc(-c2nc(C(=O)NCCCNCCCCNC(=O)c3ccccc3)cs2)cs1)[C@@H](C)O)[C@@H](O[C@@H]1O[C@@H](CO)[C@@H](O)[C@@H](O)[C@@H]1O[C@H]1O[C@H](CO)[C@@H](O)[C@H](OC(N)=O)[C@@H]1O)c1c[nH]cn1 (some centres undefined)	11.7	7.46
Cc1c(N)nc([C@H](CC(N)=O)NCC(N)C(N)=O)nc1C(=O)N[C@H](C(=O)NC(C)C(O)[C@H](C)C(=O)N[C@H](C(=O)NCCc1nc(-c2nc(C(=O)NCCC[S+](C)C)cs2)cs1)[C@@H](C)O)[C@@H](O[C@@H]1O[C@@H](CO)[C@@H](O)[C@H](O)[C@@H]1O[C@H]1O[C@H](CO)[C@@H](O)[C@H](OC(N)=O)[C@@H]1O)c1c[nH]cn1 (some centres undefined)	16.2	10.1
